Structures are written as SMILES. ≈ marks a conversion by molar mass, not a printed value. Calls of active or inactive are those of the source. The rule behind the calls is not given here.

The values below come from ChEMBL document CHEMBL1806366, “Synthesis and structure-activity relationship of new 1,5-dialkyl-1,5-benzodiazepines as cholecystokinin-2 receptor antagonists” (Bioorg Med Chem, 2011).

Data set [1] in a line: Solubility of the compound at pH 2.4. In kind it is physicochemical. The settings on record: buffer.
Data set [2] has as its system Mus musculus. Description: Anxiolytic activity in mouse up to 300 ug/kg, po measured after 60 mins post dose by black/white box test. In kind it is functional, organism-based. An outline of the steps: (§1)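 Mice dosed orally 60 min before testing, then placed in the centre of the illuminated white compartment of a two-part black/white box. Time spent exploring the white and black sides recorded; longer time in the white side read as anxiolytic effect. Model used for both potency and duration of action.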

Data set [3] has as its target T1, Cholecystokinin receptor type A (Rattus norvegicus, UniProt P30551).
T1 sequence (P30551 whole entry): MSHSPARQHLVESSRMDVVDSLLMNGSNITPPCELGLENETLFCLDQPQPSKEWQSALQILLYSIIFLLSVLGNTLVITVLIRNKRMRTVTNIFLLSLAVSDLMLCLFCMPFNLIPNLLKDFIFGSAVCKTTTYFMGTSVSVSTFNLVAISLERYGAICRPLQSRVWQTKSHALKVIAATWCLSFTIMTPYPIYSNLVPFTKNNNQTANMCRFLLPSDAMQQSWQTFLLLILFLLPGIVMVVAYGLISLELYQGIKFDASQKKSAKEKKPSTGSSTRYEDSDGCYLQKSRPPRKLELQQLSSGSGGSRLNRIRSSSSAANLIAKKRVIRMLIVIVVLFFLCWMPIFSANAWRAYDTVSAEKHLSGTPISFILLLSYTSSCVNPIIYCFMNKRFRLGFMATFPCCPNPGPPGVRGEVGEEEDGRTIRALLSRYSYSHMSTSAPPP
Nature of the data set: Displacement of [3H]CCK8 from rat pancreas CCK1 receptor at by liquid scintillation counting. In short, it runs like this: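 Rat pancreas membranes incubated at 37 °C with [³H]-CCK8s at 0.2 nM; nonspecific binding defined with L-364,718. Bound and free ligand separated by filtration over GF/C filters, then counted by liquid scintillation. Ki calculated using Bmax and KD from separate saturation binding isotherms.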

A short description of data set [4]: Selectivity ratio of pKi for guinea pig brain CCK2 receptor to pKi for rat pancreas CCK1. An outline of the steps: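 Radioligand displacement binding to guinea pig brain membranes (CCK2, incubated at 25 °C) and rat pancreas membranes (CCK1, incubated at 37 °C) with 0.2 nM [³H]-CCK8s. Non-specific binding was defined with L-365,260 (CCK2) or L-364,718 (CCK1). Bound ligand was separated by GF/C filtration and counted by liquid scintillation. Ki values were derived for each subtype, with KD and Bmax taken from separate saturation isotherms.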

Data set [5] in a line: Displacement of [3H]CCK8 from guinea pig brain CCK2 receptor by liquid scintillation counting. Also on record: species or system Cavia porcellus. An outline of the steps:
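Guinea pig brain membranes incubated at 25 °C with [³H]-CCK8s at 0.2 nM; nonspecific binding defined with L-365,260. Bound and free ligand separated by filtration over GF/C filters, then counted by liquid scintillation. Ki calculated using Bmax and KD from separate saturation binding isotherms.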
For orientation: Loss of bound radioactivity is the signal in a displacement assay; it reports binding, not function.

A short description of data set [6]: Volume of distribution in dog administered as methocel suspension. The data set is classed as ADME, organism-based, Canis lupus familiaris. The settings on record: in vivo.
The nature of data set [7]: Half life in dog administered as methocel suspension. To be noted: in vivo. In kind it is ADME, organism-based, Canis lupus familiaris.
Data set [8] in a line: (§2) Volume of distribution in rat administered as methocel suspension. To be noted: in vivo. The data set is classed as ADME, organism-based.
Data set [9] can be described thus: Clearance in dog administered as methocel suspension. In kind it is ADME, organism-based, Canis lupus familiaris. The settings on record: in vivo.
A short description of data set [10]: Half life in rat administered as methocel suspension. In kind it is ADME, organism-based. To be noted: in vivo.
A short description of data set [11]: Clearance in rat administered as methocel suspension. In kind it is ADME, organism-based. The settings on record: in vivo.
Data set [12] in a line: (§3) Oral bioavailability in rat administered as methocel suspension. In kind it is ADME, organism-based. The settings on record: in vivo.
Data set [13] can be described thus: Oral bioavailability in dog administered as methocel suspension. The data set is classed as ADME, organism-based, Canis lupus familiaris. To be noted: in vivo.
Data set [14] has as its system Mus musculus. Nature of the data set: Anxiolytic activity in po dosed mouse measured after 60 mins post dose by black/white box test. In kind it is functional. An outline of the steps: as §1
The test system of data set [15] is Mus musculus. Description: Anxiolytic activity in po dosed mouse assessed as duration of action of the compound measured after 60 mins post dose by black/white box test. The data set is classed as functional. An outline of the steps:
as §1

Data set [16] deals with Rattus norvegicus. The description is as §2. In kind it is ADME, organism-based. The settings on record: in vivo.
Data set [17] deals with Rattus norvegicus. The data set is described as §3. The data set is classed as ADME, organism-based. The settings on record: in vivo.
The mark [18] stands for this setting: Mus musculus, po, 1 h, read-out: ED50.

In general, solubility refers to how much of the substance goes into solution per volume. What is called Ki is the equilibrium dissociation constant of an inhibitor or competing ligand from its target. Higher therefore signals a looser hold on the target. The term pKi denotes −log10 of the Ki, conventionally taken in molar units. Lower therefore signals a high Ki. Regarding `CC(C)CCN1C(=O)C(NC(=O)Nc2ccc(O)cc2)C(=O)N(CCN2CCOCC2)c2ccccc21` (racemic), the solubility in data set [1] (read-out: solubility) was determined as 450 µg/mL (≈ 883 µM). Besides, the outcome in [2] was inactive. Moreover, in [3], the Ki is 8320 nM. For the same compound, in data set [4], the Ki selectivity ratio (CCK1 Ki / CCK2 Ki) is 1120. The same compound had a pKi in data set [5] of 8.13.
One may read the Vd as a proportionality between amount in the body and measured concentration, not a real space. Lower therefore signals little distribution into tissue. By half-life is commonly meant the time in which the quantity being followed falls by half. Low values mean rapid decline, high ones slow decline. Usually clearance stands for the rate of elimination divided by the concentration. A lower clearance goes with inefficient removal. One may read the bioavailability as dose-corrected exposure relative to a reference, in per cent. Read a high bioavailability as much systemic uptake. By ED50 is commonly meant the midpoint of the dose-response relation. In [1], `O=C(Nc1ccccc1)NC1C(=O)N(CCN2CCOCC2)c2ccccc2N(CC23CC4CC(CC(C4)C2)C3)C1=O` (racemic) registered a solubility of 230 µg/mL (≈ 402 µM). The volume of distribution (Vd) was 4.8 L/kg in data set [6] and 1 L/kg in data set [8]. Besides, the values for the half-life in data set [7] and in data set [10] were 96 min and 66 min, respectively. Moreover, the clearance was 34 mL/min in data set [9] and 12 mL/min in [11]. Also, in data set [3], the Ki was 2040 nM. In addition, the values for the bioavailability in [12] and in [13] were 13% and 9%, respectively. The pKi in data set [5] stood at 9.24. In data set [14], the ED50 worked out at 0.001 µg/kg.
As to `O=C(Nc1ccccc1)N[C@@H]1C(=O)N(CC23CC4CC(CC(C4)C2)C3)c2ccccc2N(c2ccccc2)C1=O`, the ED50 in data set [14] (setting [18]) is 0.05 µg/kg.
`O=C(Nc1ccc(F)cc1)NC1C(=O)N(CCN2CCOCC2)c2ccccc2N(CC23CC4CC(CC(C4)C2)C3)C1=O` (single isomer, unassigned; (-)) returned a solubility in data set [1] of 20 µg/mL (≈ 33.9 µM). Besides, in data set [3], the affinity corresponds to a Ki of 1020 nM. The same compound returned a pKi in [5] of 9.45.
Regarding `CC(C)CCN1C(=O)C(NC(=O)Nc2ccccc2)C(=O)N(CCN(C)C)c2ccccc21` (racemic), in [1] (read-out: solubility), the solubility worked out at 850 µg/mL (≈ 1880 µM). Besides, the Vd in [6] was determined as 2.5 L/kg; in [8], 3.1 L/kg. Moreover, the results for the half-life in data set [7] and in [10] were 78 min and 60 min, respectively. Moreover, the clearance in [9] is 23 mL/min; in data set [11] it was 37 mL/min. The Time in data set [15] came out at 2 h. Moreover, the affinity in data set [3], expressed as Ki, was 3310 nM. In addition, the Ki selectivity ratio (CCK1 Ki / CCK2 Ki) in [4] worked out at 759. Further, the bioavailability in data set [12] turned out to be 20%; in [13], 40%. Further, in [5], the pKi was 8.36. For the same compound, the ED50 in [14] (setting [18]) stood at 0.041 µg/kg.
With `O=C(Nc1ccccc1)NC1C(=O)N(CCN2CCOCC2)c2cc(F)ccc2N(CC23CC4CC(CC(C4)C2)C3)C1=O` (single isomer, unassigned; (-)), the solubility in [1] (read-out: solubility) stood at 360 µg/mL (≈ 610 µM). The Vd in data set [8] was 2.2 L/kg. Moreover, in data set [10], the half-life was 66 min. Also, in data set [15], the Time came out at 4 h. The same compound had a Ki in data set [3] of 3090 nM. Besides, in data set [11], the clearance was 23 mL/min. In [12], the bioavailability was 5%. This compound also came in with a pKi in data set [5] of 8.52. The ED50 in data set [14] (setting [18]) was found to be 0.08 µg/kg.
On to `CC(C)CCN1C(=O)C(NC(=O)Nc2ccccc2)C(=O)N(CCN2CCOCC2)c2ccccc21` (racemic), for which, in [1] (read-out: solubility), the solubility came to 450 µg/mL (≈ 912 µM). Further, the Vd in data set [6] stood at 1 L/kg; in data set [8] it was 1.1 L/kg. Further, the half-life in data set [7] was 54 min; in data set [10], 22.8 min. Moreover, the clearance is 14 mL/min in data set [9] and 34 mL/min in [11]. Moreover, in data set [15], the Time turned out to be 2 h. This compound also had a Ki in data set [3] of 676 nM. Besides, the Ki selectivity ratio (CCK1 Ki / CCK2 Ki) in data set [4] came to 234. Moreover, the bioavailability in data set [12] came to 18%; in [13] it was 36%. This compound also yielded a pKi in [5] of 8.54. Besides, the ED50 in data set [14] (setting [18]) stood at 0.011 µg/kg.
In [3], `CCN(CC)CCN1C(=O)C(NC(=O)Nc2ccccc2)C(=O)N(CCC(C)C)c2ccccc21` (racemic) had an inhibitory constant (Ki) of 4070 nM. In [4], the Ki selectivity ratio (CCK1 Ki / CCK2 Ki) is 2570. Further, the negative logarithm of the Ki (pKi) in data set [5] stood at 8.8. Moreover, the ED50 in [14] (setting [18]) was 0.0006 µg/kg.
As to `O=C(Nc1ccccc1)NC1C(=O)N(CCN2CCOCC2)c2ccccc2N(CC23CC4CC(CC(C4)C2)C3)C1=O` (single isomer, unassigned; (-)), the solubility in data set [1] (read-out: solubility) is 230 µg/mL (≈ 402 µM). In data set [16], this compound yielded a Vd of 1.1 L/kg. Further, the Time in [15] stood at 4 h. The same compound gave a Ki in data set [3] of 2040 nM. In [17], the F worked out at 10%. In addition, the pKi in data set [5] worked out at 9.64. Also, the ED50 in data set [14] (setting [18]) worked out at 0.002 µg/kg.
As to `O=C(Nc1ccc(F)cc1)NC1C(=O)N(CCN2CCOCC2)c2ccccc2N(CC23CC4CC(CC(C4)C2)C3)C1=O` (racemic), in data set [1] (read-out: solubility), the solubility is 20 µg/mL (≈ 33.9 µM). In [3], the affinity, expressed as Ki, was 1410 nM. For the same compound, the pKi in [5] is given as 8.66.
In data set [3], `COc1ccc(NC(=O)NC2C(=O)N(CCC(C)C)c3ccccc3N(CCN(C)C)C2=O)cc1` (racemic) gave a Ki of 17400 nM. The Ki selectivity ratio (CCK1 Ki / CCK2 Ki) in [4] is 1550. The same compound came in with a pKi in data set [5] of 7.95.
As to `CN(C)CCCN1C(=O)C(NC(=O)Nc2ccccc2)C(=O)N(CC23CC4CC(CC(C4)C2)C3)c2ccccc21` (racemic), the affinity in data set [3], expressed as Ki, was 20400 nM. Moreover, the Ki selectivity ratio (CCK1 Ki / CCK2 Ki) in data set [4] was 5620. Besides, in data set [5], the pKi came to 8.44.
In data set [1], `O=C(Nc1ccccc1)NC1C(=O)N(CCN2CCOCC2)c2cc(F)ccc2N(CC23CC4CC(CC(C4)C2)C3)C1=O` (racemic) had a solubility of 360 µg/mL (≈ 610 µM). For the same compound, the affinity in [3], expressed as Ki, was 2630 nM. The compound further came in with a pKi in data set [5] of 8.36.
`CC(C)CCN1C(=O)C(NC(=O)Nc2ccccc2)C(=O)N(CCN2CCCCC2)c2ccccc21` (racemic): in data set [3], affinity was put at a Ki of 2040 nM. The Ki selectivity ratio (CCK1 Ki / CCK2 Ki) in [4] was found to be 302. The compound further came in with a pKi in data set [5] of 8.17.
Regarding `CN(C)CCN1C(=O)C(NC(=O)Nc2ccccc2)C(=O)N(CC23CC4CC(CC(C4)C2)C3)c2ccccc21` (racemic), the solubility in data set [1] (read-out: solubility) was 850 µg/mL (≈ 1600 µM). For the same compound, the Vd in data set [8] worked out at 2.7 L/kg. Besides, the half-life in [10] was 66 min. Further, the Time in data set [15] is 4 h. Besides, the Ki in [3] is 3240 nM. The compound also showed a clearance in data set [11] of 28 mL/min. Besides, the Ki selectivity ratio (CCK1 Ki / CCK2 Ki) in [4] is 3240. The same compound came in with a bioavailability in data set [12] of 5%. Besides, the pKi in data set [5] came to 9. In [14] (setting [18]), the ED50 worked out at 0.004 µg/kg.
